Laboratory results published in ChEMBL document CHEMBL2169861, “Synthesis and biological evaluation of novel unsaturated carboxysteroids as human 5α-reductase inhibitors: a legitimate approach” (Eur J Med Chem, 2012).

Columns and labels:
[1] = biological target: T1, 3-oxo-5-alpha-steroid 4-dehydrogenase 2 (Homo sapiens) (UniProt P31213); assay: Inhibition of human type-2 5-alpha reductase expressed in HEK293 cells using [3H]-androstenedione as substrate at 10 uM after 30 mins by HPLC analysis; format: cell-based
T1 sequence (whole entry): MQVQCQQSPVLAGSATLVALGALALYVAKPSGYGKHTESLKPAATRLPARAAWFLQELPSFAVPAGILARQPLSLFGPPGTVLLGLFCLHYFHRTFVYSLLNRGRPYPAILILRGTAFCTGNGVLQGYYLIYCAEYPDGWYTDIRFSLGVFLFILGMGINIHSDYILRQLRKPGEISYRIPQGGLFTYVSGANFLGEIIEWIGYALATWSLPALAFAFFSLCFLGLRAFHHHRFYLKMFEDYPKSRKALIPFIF
Method in brief: (§1)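 Lysates of 80% confluent HEK293 cells stably expressing human type I or type II cDNA (pRcCMV), sonicated in 300 mM saccharose, 5 mM Tris-HCl, 0.1 mM EDTA. Final 500 nM androstenedione with [3H]androstenedione, NADPH-regenerating system (0.55 mM NADP, 5 mM glucose-6-phosphate, G6PDH), 2% DMSO; 30 min, 37 °C. Ether-extracted; conversion quantified by radio-HPLC on C8.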

[2] = biological target: T2, 3-oxo-5-alpha-steroid 4-dehydrogenase 1 (Homo sapiens) (UniProt P18405); assay: Inhibition of human type-1 5-alpha reductase expressed in HEK293 cells using [3H]-androstenedione as substrate at 10 uM after 30 mins by HPLC analysis; format: cell-based; method in brief: as §1
T2 sequence (whole entry): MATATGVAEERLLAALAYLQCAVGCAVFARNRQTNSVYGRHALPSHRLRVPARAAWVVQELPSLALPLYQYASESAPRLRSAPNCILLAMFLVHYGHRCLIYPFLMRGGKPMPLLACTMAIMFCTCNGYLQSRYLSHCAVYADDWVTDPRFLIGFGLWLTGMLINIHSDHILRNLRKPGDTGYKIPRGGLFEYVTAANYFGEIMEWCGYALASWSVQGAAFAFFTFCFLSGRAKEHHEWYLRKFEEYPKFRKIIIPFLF

[3] = system: Rattus norvegicus; assay: Anti-benign prostatic hyperplasia activity in Wistar rat assessed as reduction of liver weight gain per 100 gram of body weight at 1 mg/kg, po qd for 14 days measured on day 15; format: functional
Method in brief: (§2)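 Mature male Wistar rats, acclimatised one month, dosed orally once daily for 14 days with suspension in 0.50% carboxymethylcellulose at 5 ml/kg; vehicle controls; 5 rats/group. Killed under ether on day 15, 24 h after last dose; organs dissected free of fat and connective tissue, weighed, expressed per 100 g body weight. Mean ± SEM; one-way ANOVA with Dunnett's test.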

[4] = system: Rattus norvegicus; assay: Anti-benign prostatic hyperplasia activity in Wistar rat assessed as reduction of epididymis weight gain at 1 mg/kg, po qd for 14 days measured on day 15; format: functional; parameters: scale not given: the % may be the effect or the level left; method in brief: as §2
[5] = system: Rattus norvegicus; assay: Anti-benign prostatic hyperplasia activity in Wistar rat assessed as reduction of vas deferens weight gain at 1 mg/kg, po qd for 14 days measured on day 15; format: functional; parameters: scale not given: the % may be the effect or the level left; method in brief: as §2
[6] = system: Rattus norvegicus; assay: Anti-benign prostatic hyperplasia activity in Wistar rat assessed as reduction of adrenal weight gain per 100 gram of body weight at 1 mg/kg, po qd for 14 days measured on day 15; format: functional; method in brief: as §2
[7] = system: Rattus norvegicus; assay: Anti-benign prostatic hyperplasia activity in Wistar rat assessed as reduction of testis weight gain per 100 gram of body weight at 1 mg/kg, po qd for 14 days measured on day 15; format: functional; method in brief: as §2
[8] = system: Rattus norvegicus; assay: Anti-benign prostatic hyperplasia activity in Wistar rat assessed as reduction of seminal vesicle weight gain per 100 gram of body weight at 1 mg/kg, po qd for 14 days measured on day 15; format: functional; method in brief: as §2
[9] = system: Rattus norvegicus; assay: Anti-benign prostatic hyperplasia activity in Wistar rat assessed as reduction of dorsal prostate weight gain at 1 mg/kg, po qd for 14 days measured on day 15; format: functional, Prostate gland; parameters: scale not given: the % may be the effect or the level left; method in brief: as §2
[10] = system: Rattus norvegicus; assay: Anti-benign prostatic hyperplasia activity in Wistar rat assessed as reduction of ventral prostate weight gain at 1 mg/kg, po qd for 14 days measured on day 15; format: functional, Prostate gland; parameters: scale not given: the % may be the effect or the level left; method in brief: as §2
[11] = system: Rattus norvegicus; assay: Anti-benign prostatic hyperplasia activity in Wistar rat assessed as reduction of body weight gain at 1 mg/kg, po qd for 14 days measured on day 15; format: functional; parameters: scale not given: the % may be the effect or the level left; method in brief: as §2
[12] = system: Rattus norvegicus; assay: Toxicity in Wistar rat assessed as mortality at 1 mg/kg, po qd for 14 days measured on day 15; format: organism-based; parameters: dose 1 mg/kg, route oral; conditions: in vivo, 336 h
Method in brief: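 Mature male Wistar rats, acclimatised one month, dosing begun after 9 weeks. Compound suspended in 0.50% carboxymethylcellulose sodium and given orally at 5 ml/kg once daily for 14 days. Vehicle-only control group, 5 animals per group. Mortality recorded over treatment. Rats weighed and killed under ether anaesthesia on day 15, 24 h after the last dose.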

[13] = biological target: T1, 3-oxo-5-alpha-steroid 4-dehydrogenase 2 (Homo sapiens); assay: Inhibition of human type-2 5-alpha reductase expressed in HEK293 cells using [3H]-androstenedione as substrate at 2 uM after 30 mins by HPLC analysis; format: cell-based; method in brief: as §1
[14] = biological target: T3, 3-oxo-5-alpha-steroid 4-dehydrogenase 2 (Homo sapiens, UniProt P31213); assay: Inhibition of human type-2 5-alpha reductase expressed in HEK293 cells using [3H]-androstenedione as substrate after 30 mins by HPLC analysis; format: cell-based; method in brief: as §1
T3 sequence (P31213 whole entry): T1 sequence (whole entry)

[15] = biological target: T2, 3-oxo-5-alpha-steroid 4-dehydrogenase 1 (Homo sapiens); assay: Inhibition of human type-1 5-alpha reductase expressed in HEK293 cells using [3H]-androstenedione as substrate at 2 uM after 30 mins by HPLC analysis; format: cell-based; method in brief: as §1

| Compound | inhibition [1] [%] | inhibition [2] [%] | Activity [3] [g] | Activity [4] [%] | Activity [5] [%] | Activity [6] [mg] | Activity [7] [mg] | Activity [8] [mg] | Activity [9] [%] | Activity [10] [%] | Activity [11] [%] | Activity [12] | inhibition [13] [%] | IC50 [14] [nM] | inhibition [15] [%] |
| --- | --- | --- | --- | --- | --- | --- | --- | --- | --- | --- | --- | --- | --- | --- | --- |
| C[C@]12CCC(C#N)=CC1=CC[C@@H]1[C@@H]2CC[C@@]2(C)[C@H]1CCC(=O)N2CCC#N | 9.9 | 0 | – | – | – | – | – | – | – | – | – | – | – | – | – |
| C[C@]12CCC(Br)=CC1=CC[C@@H]1[C@@H]2CC[C@]2(C)NC(=O)CC[C@@H]12 | 45.6 | 34.5 | – | – | – | – | – | – | – | – | – | – | – | – | – |
| C[C@]12CC[C@H]3[C@@H](CC=C4C=C(C(=O)O)CC[C@@H]43)[C@@H]1CCC2=O | 100 | 82.1 | 3.078 | 29.88 | 34.8 | 15.019 | 926.533 | 167.37 | 15.62 | 22.56 | 22.992 | Non-toxic | 89.5 | 213 | – |
| CN1C(=O)CC[C@H]2[C@@H]3CC=C4C=C(C#N)CC[C@]4(C)[C@H]3CC[C@@]21C | 13.5 | 93 | 4.861 | 10.11 | 14.58 | 21.311 | 932.988 | 223.05 | -8.07 | 6.72 | 6.767 | Non-toxic | – | – | 64 |
| CCOC(=O)CCN1C(=O)CC[C@H]2[C@@H]3CC=C4C=C(C(=O)O)CC[C@]4(C)[C@H]3CC[C@@]21C | 100 | 8.5 | 3.542 | 25.41 | 37.55 | 17.522 | 1075.498 | 136.605 | 28.75 | 33.86 | 15.618 | Non-toxic | 100 | 26.5 | – |
| C=CCN1C(=O)CC[C@H]2[C@@H]3CC=C4C=C(C#N)CC[C@]4(C)[C@H]3CC[C@@]21C | 3.3 | 20.8 | – | – | – | – | – | – | – | – | – | – | – | – | – |
| CN1C(=O)CC[C@H]2[C@@H]3CC=C4C=C(C(=O)O)CC[C@]4(C)[C@H]3CC[C@@]21C | 100 | 18.9 | 3.224 | 31.75 | 29.36 | 12.464 | 956.392 | 126.262 | 39.96 | 39.5 | 6.517 | Non-toxic | 99 | 54.1 | – |
| C[C@]12CCC(C#N)=CC1=CC[C@@H]1[C@@H]2CC[C@@]2(C)[C@H]1CCC(=O)N2Cc1ccccc1 | 34.7 | 0 | – | – | – | – | – | – | – | – | – | – | – | – | – |
| C[C@]12CCC(C(=O)O)=CC1=CC[C@@H]1[C@@H]2CC[C@]2(C)NC(=O)CC[C@@H]12 | 62.9 | 0 | 2.713 | 13.98 | 26.33 | 13.973 | 993.729 | 186.102 | 46.5 | 27.33 | 8.323 | Non-toxic | – | – | – |
| C=CCN1C(=O)CC[C@H]2[C@@H]3CC=C4C=C(C(=O)O)CC[C@]4(C)[C@H]3CC[C@@]21C | 100 | 0.4 | 3.168 | 24.75 | 27.89 | 17.967 | 1094.935 | 149.399 | 31.25 | 35.34 | 7.518 | Non-toxic | 99.7 | 72.8 | – |
| CC(=O)N1C(=O)CC[C@H]2[C@@H]3CC=C4C=C(C#N)CC[C@]4(C)[C@H]3CC[C@@]21C | 23.2 | 2.2 | – | – | – | – | – | – | – | – | – | – | – | – | – |
| C[C@]12CC[C@H]3[C@@H](CC=C4C=C(C#N)CC[C@@H]43)[C@@H]1CCC2=O | 1.2 | 0 | – | – | – | – | – | – | – | – | – | – | – | – | – |
| CCN1C(=O)CC[C@H]2[C@@H]3CC=C4C=C(C#N)CC[C@]4(C)[C@H]3CC[C@@]21C | 48.9 | 56.1 | – | – | – | – | – | – | – | – | – | – | – | – | – |
| C[C@]12CCC(C#N)=CC1=CC[C@@H]1[C@@H]2CC[C@]2(C)NC(=O)CC[C@@H]12 | 9.9 | 27.6 | – | – | – | – | – | – | – | – | – | – | – | – | – |
| C[C@]12CCC(C#N)=CC1=CC[C@@H]1[C@@H]2CC[C@@]2(C)[C@H]1CCC(=O)N2C(=O)c1ccccc1 | 11.4 | 0 | – | – | – | – | – | – | – | – | – | – | – | – | – |
| CCN1C(=O)CC[C@H]2[C@@H]3CC=C4C=C(C(=O)O)CC[C@]4(C)[C@H]3CC[C@@]21C | 100 | 32.3 | 2.91 | 17.25 | 19.32 | 15.574 | 1128.214 | 151.015 | 28.37 | 39.35 | 5.409 | Non-toxic | 100 | 22.1 | – |
| CC(C)(C)NC(=O)[C@H]1CC[C@H]2[C@@H]3CC[C@H]4NC(=O)C=C[C@]4(C)[C@H]3CC[C@]12C [FINASTERIDE] | – | – | 3.5097 | 14.4 | 14.45 | 16.575 | 1058.022 | 105.51 | 45.32 | 44.76 | 8.032 | Non-toxic | – | 30.3 | – |
